Bioassay records (PubChem)
TRPC6 activator = activators of mouse TRPC6 channel | B-score at 10 µM | HEK293-TRPC6 membrane potential dye fluorescence; active compounds read high | 310,000 compounds, 0.13% hits | AID 2550 | Q61143;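 active = B-score of the integrated fluorescence ratio above library mean plus 3 SD, and starting fluorescence ratio within library mean plus 5 SD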;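 also: higher score means more depolarization so channel activation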
Target sequence (Q61143 whole entry, looked up): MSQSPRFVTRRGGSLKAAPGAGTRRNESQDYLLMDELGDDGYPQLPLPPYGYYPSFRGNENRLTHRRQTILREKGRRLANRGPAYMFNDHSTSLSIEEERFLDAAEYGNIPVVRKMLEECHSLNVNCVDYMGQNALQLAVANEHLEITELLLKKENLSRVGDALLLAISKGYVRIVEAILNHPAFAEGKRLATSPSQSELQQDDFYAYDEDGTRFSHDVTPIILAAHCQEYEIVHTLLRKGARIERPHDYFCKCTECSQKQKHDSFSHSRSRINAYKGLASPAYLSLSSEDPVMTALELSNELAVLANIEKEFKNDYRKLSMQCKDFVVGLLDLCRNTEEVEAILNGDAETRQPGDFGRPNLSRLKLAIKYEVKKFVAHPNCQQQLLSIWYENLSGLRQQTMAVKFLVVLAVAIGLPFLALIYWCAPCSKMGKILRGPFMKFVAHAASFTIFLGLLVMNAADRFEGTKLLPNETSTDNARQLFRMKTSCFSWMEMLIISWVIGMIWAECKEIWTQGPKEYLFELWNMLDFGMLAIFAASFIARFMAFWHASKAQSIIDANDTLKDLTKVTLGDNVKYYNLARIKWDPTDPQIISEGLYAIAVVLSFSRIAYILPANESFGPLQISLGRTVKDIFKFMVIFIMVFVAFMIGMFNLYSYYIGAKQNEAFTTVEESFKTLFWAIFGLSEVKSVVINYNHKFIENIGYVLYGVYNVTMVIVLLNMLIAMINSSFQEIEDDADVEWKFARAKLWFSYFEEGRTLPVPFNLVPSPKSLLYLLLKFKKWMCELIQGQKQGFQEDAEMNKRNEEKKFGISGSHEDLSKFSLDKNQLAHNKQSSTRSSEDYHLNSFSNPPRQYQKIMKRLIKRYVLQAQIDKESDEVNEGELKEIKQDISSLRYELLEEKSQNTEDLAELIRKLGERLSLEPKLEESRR
TRPC6 inh = inhibitors of mouse TRPC6 channel; Q61143; HEK293-TRPC6, membrane potential dye, ACh-evoked depolarization; active compounds read low; B-score at 10 µM; 310,000 compounds, 1.1% hits;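 active = B-score under library mean minus 3 SD, initial fluorescence not abnormally high, positive integrated signal ratio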;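 also: B-score derived from integrated fluorescence ratio over the kinetic read; more negative B-score means stronger inhibition of depolarization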
TRPC4 act = TRPC4 (mouse) channel activation; HEK293 TRPC4beta/mu-opioid, Fluo4 calcium fluorescence; active compounds read high; B-score at 10 µM; 310,000 compounds, 0.49% hits; AID 2237;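 active = B-score above 5 SD of library B-scores, and initial fluorescence ratio not above library mean plus 5 SD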;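 also: positive B-score marks a calcium rise read as TRPC4 activation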
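Assay system: HEK293 stable line with TRPC4beta plus mu-opioid receptor; schedule: 45 min room-temperature Fluo4 loading, 110 s read; technique: kinetic Fluo4 calcium fluorescence; evaluation: integrated baseline-normalised fluorescence ratio, converted to per-well B score; controls: buffer (low) and maximal DAMGO (high)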
TRPC4 PAM = allosterically enhances the mouse TRPC4 cation channel; Q9QUQ5; HEK293 TRPC4beta/mu-opioid, DAMGO EC20, Fluo-4 Ca2+ flux; active compounds read high; B-score at 10 µM; 310,000 compounds, 0.42% hits; AID 2227;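 active = B-score of calcium response area above 5 SD of library B-scores, with initial fluorescence ratio within 5 SD of library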;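 also: B-score of integrated fluorescence ratio over time as area under calcium response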
TRPC4 inh = inhibitors of mouse TRPC4 channel. Q9QUQ5. 300,000 compounds, 0.39% hits. HEK293 TRPC4beta/mu-opioid, DAMGO-evoked Fluo4 calcium flux; active compounds read low. B-score at 10 µM;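 active = B-score over 3 SD under the library average, no early fluorescence shift, positive overall ratio signal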
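Assay system: HEK293 cells with stable TRPC4beta plus mu-opioid receptor expression. Dosing: single dose. Measured by: Fluo4 Ca2+ flux fluorescence. Also added: DAMGO in two steps, submaximal then maximal. Read-out: B score from integrated Fluo4 fluorescence ratio.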
* = called active by the depositor; i = inactive. Sampled rows, rich in hits. Any-hit rate of the full collection: about 2.3%.

SMILES	TRPC6 activator	TRPC6 inh	TRPC4 act	TRPC4 PAM	TRPC4 inh
O=C(O)COc1ccc(F)cc1Br	i	i	i	i	i
OC1(c2ccc(Br)cc2)CN(c2ccccc2)C2=[N+]1CCS2 (centres undefined)	i	i	93*	i	i
O=C(Nc1cccc(Cl)c1N1CCOCC1)c1ccco1	i	i	i	i	i
COc1ccc(-c2csc(NC(=O)Cc3cccc4ccccc34)c2C(=O)O)cc1	i	i	i	i	-7*
CCc1ccc2[nH]c(=O)c(C3C(C#N)=C(N)Oc4c3ccc3cccnc43)cc2c1 (centres undefined)	i	-5.9*	i	i	i
COc1cccc(C(=O)OC2CCCN(C)C2)c1 (centres undefined)	i	i	129*	i	i
CCOc1ccc(-c2c(C)sc3nc[nH]c(=O)c23)cc1	i	i	i	i	i
COc1cc(CNC(=O)c2ccc3c(c2)S(=O)(=O)c2ccccc2C3=O)cc(OC)c1	i	i	i	i	i
Oc1ccccc1CNc1cccc2cccnc12	i	i	i	i	i
O=C(Nc1cc(Cl)cc(Cl)c1)c1cnn2cccnc12	i	i	i	i	i
CCc1c(C(=O)N2CCCN(C)CC2)csc1C	i	i	i	i	-6*
O=c1oc2ccc3ccccc3c2cc1-c1nnc(-c2ccccc2)o1	i	i	i	i	-6*
COc1ccc2c(Cl)c(-c3nnc(SCC(=O)c4ccccc4)n3C)sc2c1	i	i	104*	i	i
CC(=O)c1ccc(S(=O)(=O)NC2CCSc3ccccc32)cc1 (centres undefined)	i	i	i	i	i
CNC(=S)N/N=C(\C)c1ccc(C(C)(C)C)cc1	i	i	i	11*	i
C[C@@H]1C(=O)OC[C@H]1NC(=O)OCc1ccccc1	i	i	i	i	i
COc1ccccc1C(=O)C1CCCN(C(=O)c2ccccc2Cl)C1 (centres undefined)	i	i	i	i	i
Brc1ccccc1OCCNCc1ccccc1	i	i	i	i	i
COc1ccc(CCNC(=O)C(=O)NCC2CCCN2S(=O)(=O)c2ccc(OC)cc2)cc1 (centres undefined)	i	i	i	i	i
COc1ccc(CCNC(=O)C2CC=CCC2C(=O)O)cc1 (centres undefined)	i	i	i	12*	i
O=C(NCc1ccc2c(c1)OCO2)c1ccc(NC(=O)C2CCCO2)cc1 (centres undefined)	i	i	i	i	i
Cc1cc(N(CCO)CCO)ccc1C(c1ccc(N(CCO)CCO)cc1C)c1ccccc1Cl	i	i	i	11*	i
CCOC(=O)C1=C(C)N(C)C(=S)NC1c1cccc(Cl)c1Cl (centres undefined)	i	i	i	21*	i
c1coc(CN=C2NC(=NCc3ccco3)c3ccccc32)c1	i	i	i	i	-7*
COc1cc(OC)cc(-c2nnc(NC(=O)c3ccc4c(c3)OCCO4)o2)c1	i	i	i	i	i
SMILES	TRPC6 activator	TRPC6 inh	TRPC4 act	TRPC4 PAM	TRPC4 inh
CN(C)C(=O)c1c(NC(=O)c2ccccc2)sc2c1CCC2	i	i	i	i	i
CSc1ncccc1C(=O)N(C)CC(=O)Nc1cccc(F)c1	i	i	i	i	i
COc1ccc(-c2nnc(-c3cc4c(ccc5ccccc54)oc3=O)o2)cc1	i	i	i	i	i
O=C(Nc1ccccc1Cl)c1ccc(=O)[nH]n1	i	i	i	i	i
O=C(O)CN1C(c2ccccc2O)Nc2ccc(Br)cc2C1c1ccccc1 (centres undefined)	i	i	i	i	-5*
O=c1nc(Nc2ccc([N+](=O)[O-])cc2)[nH]c(=O)[nH]1	i	i	i	i	i
CCN1CCN(CCC(=O)Nc2ccccc2OC)CC1	i	i	i	19*	i
CCn1c(NC(=O)c2ccccc2)nc2ccccc21	i	i	i	i	i
COCCNc1cnn(-c2ccccc2)c(=O)c1Cl	i	i	i	i	i
COC(=O)c1ccc(C(c2c(C)n(C)n(-c3ccccc3)c2=O)c2c(C)n(C)n(-c3ccccc3)c2=O)cc1	i	i	i	i	i
C=CCn1c(CCNC(=O)c2ccco2)nc2ccccc21	i	i	168*	i	i
CNC(=S)N1N=C(c2ccccc2)CC1c1ccc(OC)c(OC)c1 (centres undefined)	i	i	i	11*	i
CC(COc1ccc(C(C)C)cc1)NC(=O)c1ccc(Br)o1 (centres undefined)	i	i	i	i	i
CN1CCN(C2Cc3ccccc3Sc3cc(C(F)(F)F)ccc32)CC1 (centres undefined)	i	i	i	i	i
C(=N\c1nc2ccccc2[nH]1)/c1cccs1	i	i	54*	i	i
CC(=O)c1ccc(OCc2cc(C(=O)N3CC4C[C@@H]5CC3C[C@H](C4)C5)no2)cc1	i	i	i	i	i
Cc1ccc(C)n1-c1nnc(N2CCC(C(=O)NCCCN3CC(C)CC(C)C3)CC2)s1 (centres undefined)	i	i	88*	i	i
Clc1ccc2nc(CN3CCCc4ccccc43)cn2c1	i	i	i	21*	i
COC(=O)c1ccc(Cn2nc(-c3ccc(C)cc3)ccc2=O)cc1	i	i	i	i	i
